Here are results for 2 compounds from ChEMBL document CHEMBL3525912, “Sulfation of 4-hydroxy toremifene: individual variability, isoform specificity, and contribution to toremifene pharmacogenomics” (Drug Metab Dispos, 2012).

Data set [1] in a line: Drug level in human liver cytosol assessed as SULT1A1 3'UTR ACG/ACG copy number-2-mediated compound formation treated with 4-OH-toremifene by HPLC analysis. The format is ADME, tissue-based. In short, it runs like this:
(§1)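 Liver cytosols from individual donors (100 µg protein) with 100 µM 4-OH-TOR, 20 µM [35S]PAPS, 50 mM potassium phosphate pH 6.2, 15 min at 37 °C. Sulfate measured by C18 radio-HPLC. SULT1A1 copy number by TaqMan qPCR against RNaseP, quadruplicate samples. Genotype–activity relation analysed by ANOVA. Triplicate incubations.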

Data set [2] can be described thus: Drug level in human liver cytosol assessed as SULT1A1 3'UTR ACG/GTA copy number-2-mediated compound formation treated with 4-OH-toremifene by HPLC analysis. In kind it is ADME, tissue-based. In short, it runs like this: as §1
Data set [3] is described as follows: Drug level in human liver cytosol assessed as SULT1A1 3'UTR GTA/GTA copy number-2-mediated compound formation treated with 4-OH-toremifene by HPLC analysis. In kind it is ADME, tissue-based. In short, it runs like this:
as §1

A short description of data set [4]: Drug level in human liver cytosol assessed as SULT1A1 3'UTR ACG/ACG copy number-3-mediated compound formation treated with 4-OH-toremifene by HPLC analysis. The format is ADME, tissue-based. In short, it runs like this: as §1
Data set [5] can be described thus: Drug level in human liver cytosol assessed as SULT1A1 3'UTR ACG/GTA copy number-3-mediated compound formation treated with 4-OH-toremifene by HPLC analysis. The format is ADME, tissue-based. In outline: as §1
Data set [6] can be described thus: Retention time of the compound. In kind it is physicochemical. In short, it runs like this: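 Symmetry C18 column (4.6 × 150 mm) run at 1.0 mL/min. Gradient: 2 mM TBAHS with 30% acetonitrile for 35 min, 45% acetonitrile for 15 min, then 30% for 20 min. 100 µl injection, flow scintillation detection.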
Data set [7] can be described thus: Drug level in human liver cytosol assessed as SULT1A1*1/2 single nucleotide polymorphism-mediated compound formation treated with 4-OH-TOR by HPLC analysis. In kind it is ADME, tissue-based. In short, it runs like this: as §1
The nature of data set [8]: Drug level in human liver cytosol assessed as SULT1A1 copy number-1-mediated compound formation treated with 4-OH-TOR by HPLC analysis. The format is ADME, tissue-based. In short, it runs like this: as §1
Data set [9] can be described thus: Drug level in human liver cytosol assessed as SULT1A1 copy number-2--mediated compound formation treated with 4-OH-TOR by HPLC analysis. In kind it is ADME, tissue-based. In short, it runs like this:
as §1

A short description of data set [10]: Drug level in human liver cytosol assessed as SULT1A1 copy number-3--mediated compound formation treated with 4-OH-TOR by HPLC analysis. In kind it is ADME, tissue-based. In outline:
as §1

The test system of data set [11] is Liver cytosol. Briefly: Drug metabolism in human liver cytosol assessed as 4-(4-chloro-1-(4-(2-(dimethylamino)ethoxy)phenyl)-2-phenylbut-1-enyl)phenyl hydrogen sulfate formation after 15 mins by Michaelis-Menten equation in presence of 20 uM PAPS. The format is ADME. The note with it: 0.25 h, read-out: Km(app). In short, it runs like this: (§2)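 Human liver cytosol (protein by Bradford) incubated with 4-OH-TOR (0.1–30 µM for kinetics), 20 µM [35S]PAPS, 50 mM potassium phosphate pH 6.2, final DMSO <0.1%, 15 min at 37 °C. Stopped with acetonitrile:acetic acid (96:4). Sulfate measured by radio-HPLC, background taken from a substrate-free vehicle control. Triplicate incubations.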

For data set [12], the system named is Liver cytosol. Description: Drug metabolism in human liver cytosol assessed as 4-(4-chloro-1-(4-(2-(dimethylamino)ethoxy)phenyl)-2-phenylbut-1-enyl)phenyl hydrogen sulfate formation measured per mg of protein after 15 mins by Michaelis-Menten equation in presence of 20 uM PAPS. The format is ADME. To be noted: 0.25 h. In outline:
as §2

Data set [13] relates to Liver cytosol. Description: Drug metabolism in human liver cytosol assessed as 4-(4-chloro-1-(4-(2-(dimethylamino)ethoxy)phenyl)-2-phenylbut-1-enyl)phenyl hydrogen sulfate formation measured per mg of protein treated with 0.1 to 30 after 15 mins by HPLC analysis. The format is ADME, tissue-based. To be noted: 0.25 h. In outline:
as §2

Data set [14] relates to Liver cytosol. Briefly: Drug metabolism in human liver cytosol assessed as 4-(4-chloro-1-(4-(2-(dimethylamino)ethoxy)phenyl)-2-phenylbut-1-enyl)phenyl hydrogen sulfate formation after 15 mins by HPLC analysis in presence of 20 uM PAPS and 0.1 to 10 uM SULT1A1 inhibitor DCNP. In kind it is ADME. The note with it: 0.25 h. In outline: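 Pooled human liver cytosol sulfating 4-OH-TOR with 20 µM PAPS, pH 6.2, plus 0.1–10 µM (final) ethanol-dissolved inhibitor. After 15 min the reaction was stopped with acetonitrile:acetic acid (96:4) and sulfate quantified by radio-HPLC. IC50 calculated. Three separate determinations.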

Data set [15] can be described thus: Drug metabolism in human liver cytosol assessed as SULT1A1*1/2 single nucleotide polymorphism-mediated 4-(4-chloro-1-(4-(2-(dimethylamino)ethoxy)phenyl)-2-phenylbut-1-enyl)phenyl hydrogen sulfate formation by HPLC analysis. In kind it is ADME, tissue-based. In outline: as §1
Data set [16] in a line: Drug metabolism in human liver cytosol assessed as SULT1A1 copy number-1-mediated 4-(4-chloro-1-(4-(2-(dimethylamino)ethoxy)phenyl)-2-phenylbut-1-enyl)phenyl hydrogen sulfate formation by HPLC analysis. The format is ADME, tissue-based. In short, it runs like this: as §1
Data set [17] can be described thus: Drug metabolism in human liver cytosol assessed as SULT1A1 copy number-2-mediated 4-(4-chloro-1-(4-(2-(dimethylamino)ethoxy)phenyl)-2-phenylbut-1-enyl)phenyl hydrogen sulfate formation by HPLC analysis. In kind it is ADME, tissue-based. In outline:
as §1

Data set [18] is described as follows: Drug metabolism in human liver cytosol assessed as SULT1A1 copy number-3-mediated 4-(4-chloro-1-(4-(2-(dimethylamino)ethoxy)phenyl)-2-phenylbut-1-enyl)phenyl hydrogen sulfate formation by HPLC analysis. In kind it is ADME, tissue-based. In short, it runs like this:
as §1

The nature of data set [19]: Drug metabolism in human liver cytosol assessed as SULT1A1 3'UTR ACG/ACG copy number-2 -mediated 4-(4-chloro-1-(4-(2-(dimethylamino)ethoxy)phenyl)-2-phenylbut-1-enyl)phenyl hydrogen sulfate formation by HPLC analysis. In kind it is ADME, tissue-based. In outline: as §1
Data set [20] in a line: Drug metabolism in human liver cytosol assessed as SULT1A1 3'UTR ACG/GTA copy number-2-mediated 4-(4-chloro-1-(4-(2-(dimethylamino)ethoxy)phenyl)-2-phenylbut-1-enyl)phenyl hydrogen sulfate formation by HPLC analysis. In kind it is ADME, tissue-based. In short, it runs like this:
as §1

The nature of data set [21]: Drug metabolism in human liver cytosol assessed as SULT1A1 3'UTR GTA/GTA copy number-2-mediated 4-(4-chloro-1-(4-(2-(dimethylamino)ethoxy)phenyl)-2-phenylbut-1-enyl)phenyl hydrogen sulfate formation by HPLC analysis. The format is ADME, tissue-based. In short, it runs like this:
as §1

Data set [22] in a line: Drug metabolism in human liver cytosol assessed as SULT1A1 3'UTR ACG/ACG copy number-3-mediated 4-(4-chloro-1-(4-(2-(dimethylamino)ethoxy)phenyl)-2-phenylbut-1-enyl)phenyl hydrogen sulfate formation by HPLC analysis. In kind it is ADME, tissue-based. In short, it runs like this: as §1
Data set [23] in a line: Drug metabolism in human liver cytosol assessed as SULT1A1 3'UTR ACG/GTA copy number-3-mediated 4-(4-chloro-1-(4-(2-(dimethylamino)ethoxy)phenyl)-2-phenylbut-1-enyl)phenyl hydrogen sulfate formation by HPLC analysis. The format is ADME, tissue-based. In short, it runs like this: as §1

With `CN(C)CCOc1ccc(/C(=C(/CCCl)c2ccccc2)c2ccc(OS(=O)(=O)O)cc2)cc1`, the Drug metabolism result in data set [1], in [2], in data set [3], in [4], in [5] and in [7] was “metabolite_detected” throughout. Moreover, the Drug metabolism result in data set [8], in data set [9] and in [10] was “metabolite_detected” in each case. Also, in [6], the Retention_time is 12.1 min.
In the case of `CN(C)CCOc1ccc(/C(=C(/CCCl)c2ccccc2)c2ccc(O)cc2)cc1` [4-HYDROXYTORMIFENE], in data set [6], the Retention_time is 45.2 min. Further, in the data set with Liver cytosol [11], the Km is 3.5 µM. In addition, the Vmax in the data set with Liver cytosol [12] amounted to 1.4 nmol/min/mg. Further, the Drug metabolism in the data set with Liver cytosol [13] is recorded as 0.0003 nmol/min; with Liver cytosol [14] it was “metabolite_not_detected”; in [15], “metabolite_detected”; in [16], “metabolite_detected”; in [17], “metabolite_detected”; in data set [18], “metabolite_detected”. The Drug metabolism entry in [19], in data set [20], in [21], in [22] and in data set [23] was “metabolite_detected” each time.

What is called Km is the concentration of substrate that gives half-maximal velocity. As usually defined, the Vmax is the top rate of the reaction or transport when substrate is in excess.
